Calls of active or inactive are those of the source. No cut-off for these calls is given here.
Assays:
BT-474 [1] = assay: Cytotoxicity against human BT474 cells at 0.05 to 0.25 uM after 48 hrs by WST-1 assay; assay type: cell-based; details: bt-474, 48 h
[2] = Cytotoxicity against human Friedreich's ataxia lymphocytes at 0.05 to 0.25 uM after 48 hrs by WST-1 assay
[3] = Cytoprotective activity in human Friedreich's ataxia lymphocytes assessed as reduction in DEM-induced oxidative stress at 0.5 uM preincubated for 16 hrs prior to DEM-stimulation measured after 6 hrs by trypan blue exclusion assay relative to untreated control; assay type: functional; set-up: scale not given: the % may be the effect or the level left
How it was run: (§1)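 FRDA lymphocytes treated with compound at 0.1–5 μM, then oxidatively stressed with diethyl maleate to deplete glutathione. Viability set to 100% for untreated cells. Mean ± SEM of three independent experiments run in duplicate.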

Homo sapiens [4] = organism: Homo sapiens; assay: Antioxidant activity in human Friedreich's ataxia lymphocytes assessed as suppression of DEM-induced lipid peroxidation at 1 uM after overnight incubation by flow cytometric analysis relative to untreated control; assay type: functional
How it was run: (§2)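 FRDA lymphocytes treated with compound at 1, 5 or 10 μM, then stressed with DEM. Lipid peroxidation probed with C11-BODIPY581/591; oxidized green fluorescence, median intensity, measured by flow cytometry and compared with untreated control. Results given as % scavenging activity; mean ± SEM, n = 3.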

[5] = Cytoprotective activity in human Friedreich's ataxia lymphocytes assessed as reduction in DEM-induced oxidative stress at 0.1 uM preincubated for 16 hrs prior to DEM-stimulation measured after 6 hrs by trypan blue exclusion assay relative to untreated control; assay type: functional; set-up: scale not given: the % may be the effect or the level left; how it was run: as §1
[6] = Cytoprotective activity in human Friedreich's ataxia lymphocytes assessed as reduction in DEM-induced oxidative stress at 2.5 uM preincubated for 16 hrs prior to DEM-stimulation measured after 6 hrs by trypan blue exclusion assay relative to untreated control; assay type: functional; set-up: scale not given: the % may be the effect or the level left; how it was run: as §1
[7] = Cytoprotective activity in human Friedreich's ataxia lymphocytes assessed as reduction in DEM-induced oxidative stress at 5 uM preincubated for 16 hrs prior to DEM-stimulation measured after 6 hrs by trypan blue exclusion assay relative to untreated control; assay type: functional; set-up: scale not given: the % may be the effect or the level left; how it was run: as §1
Homo sapiens [8] = organism: Homo sapiens; assay: Antioxidant activity in human Friedreich's ataxia lymphocytes assessed as suppression of DEM-induced lipid peroxidation at 10 uM after overnight incubation by flow cytometric analysis relative to untreated control; assay type: functional; how it was run: as §2
Homo sapiens [9] = organism: Homo sapiens; assay: Antioxidant activity in human Friedreich's ataxia lymphocytes assessed as suppression of DEM-induced lipid peroxidation at 5 uM after overnight incubation by flow cytometric analysis relative to untreated control; assay type: functional; how it was run: as §2
Homo sapiens [10] = organism: Homo sapiens; assay: Antioxidant activity in human Friedreich's ataxia lymphocytes assessed as suppression of DEM-induced ROS production at 5 to 10 uM preincubated for 16 hrs prior to DEM-stimulation measured after 80 mins by flow cytometric analysis; assay type: functional
How it was run: (§3)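 FRDA lymphocytes pretreated 16 h with compound (5 and 10 μM), then 5 mM diethyl maleate for 80 min to deplete glutathione. Cells washed, resuspended in PBS with 20 mM glucose, loaded with 10 μM DCFH-DA for 20 min. DCF fluorescence read by flow cytometry, 488 nm excitation, 530 ± 15 nm emission, 10,000 events. Expressed as % ROS scavenging; mean ± SEM, n = 3.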

Homo sapiens [11] = organism: Homo sapiens; assay: Cytoprotective activity in DEM-stimulated human Friedreich's ataxia lymphocytes assessed as cells with intact mitochondrial membrane potential at 5 uM preincubated for 16 hrs prior to DEM-stimulation measured after 140 mins by TMRM dye-based flow cytometric analysis (reference value: 92%); assay type: functional
Homo sapiens [12] = organism: Homo sapiens; assay: Antioxidant activity in human Friedreich's ataxia lymphocytes assessed as suppression of DEM-induced lipid peroxidation after overnight incubation by flow cytometric analysis; assay type: functional; how it was run: as §2
BT-474 [13] = assay: Cytotoxicity against human BT474 cells at 5 to 20 uM after 48 hrs by WST-1 assay; assay type: cell-based; details: bt-474, 48 h
[14] = target: Heat shock protein HSP 90-beta (Homo sapiens) (UniProt P08238); assay: Inhibition of HSP90 in human BT474 cells expressing HER2 assessed as increase in HSP90 protein level at 0.5 to 5 uM after 24 hrs by chemiluminescence assay; assay type: cell-based; details: BT-474
Chain of Heat shock protein HSP 90-beta (Homo sapiens) (P08238 whole entry): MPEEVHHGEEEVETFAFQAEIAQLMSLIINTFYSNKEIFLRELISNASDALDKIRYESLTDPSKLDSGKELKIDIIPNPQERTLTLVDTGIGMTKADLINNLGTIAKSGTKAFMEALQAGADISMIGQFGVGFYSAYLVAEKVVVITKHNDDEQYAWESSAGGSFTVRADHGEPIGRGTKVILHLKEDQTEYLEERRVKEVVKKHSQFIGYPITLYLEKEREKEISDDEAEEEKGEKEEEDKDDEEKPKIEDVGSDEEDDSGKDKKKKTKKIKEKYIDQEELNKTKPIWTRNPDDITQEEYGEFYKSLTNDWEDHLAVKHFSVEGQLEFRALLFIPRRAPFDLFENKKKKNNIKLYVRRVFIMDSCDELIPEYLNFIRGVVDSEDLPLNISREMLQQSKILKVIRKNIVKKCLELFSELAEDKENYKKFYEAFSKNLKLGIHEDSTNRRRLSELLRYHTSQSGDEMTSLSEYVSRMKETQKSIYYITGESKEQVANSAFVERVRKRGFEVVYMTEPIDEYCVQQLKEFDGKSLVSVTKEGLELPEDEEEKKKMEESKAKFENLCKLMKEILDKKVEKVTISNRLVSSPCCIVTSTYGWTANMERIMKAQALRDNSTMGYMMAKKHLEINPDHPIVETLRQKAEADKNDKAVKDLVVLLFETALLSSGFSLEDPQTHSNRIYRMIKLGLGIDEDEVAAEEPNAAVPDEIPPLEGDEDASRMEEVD

[15] = target: Amyloid-beta precursor protein (Homo sapiens) (UniProt P05067); assay: Neuroprotective activity in differentiated human SH-SY5Y cells assessed as decrease in amyloid beta (1 to 42)-induced neurotoxicity incubated overnight prior to amyloid beta (1 to 42)-stimulation measured after 48 hrs by WST-1 assay; assay type: functional, cell-based
Chain of Amyloid-beta precursor protein (Homo sapiens) (P05067 whole entry): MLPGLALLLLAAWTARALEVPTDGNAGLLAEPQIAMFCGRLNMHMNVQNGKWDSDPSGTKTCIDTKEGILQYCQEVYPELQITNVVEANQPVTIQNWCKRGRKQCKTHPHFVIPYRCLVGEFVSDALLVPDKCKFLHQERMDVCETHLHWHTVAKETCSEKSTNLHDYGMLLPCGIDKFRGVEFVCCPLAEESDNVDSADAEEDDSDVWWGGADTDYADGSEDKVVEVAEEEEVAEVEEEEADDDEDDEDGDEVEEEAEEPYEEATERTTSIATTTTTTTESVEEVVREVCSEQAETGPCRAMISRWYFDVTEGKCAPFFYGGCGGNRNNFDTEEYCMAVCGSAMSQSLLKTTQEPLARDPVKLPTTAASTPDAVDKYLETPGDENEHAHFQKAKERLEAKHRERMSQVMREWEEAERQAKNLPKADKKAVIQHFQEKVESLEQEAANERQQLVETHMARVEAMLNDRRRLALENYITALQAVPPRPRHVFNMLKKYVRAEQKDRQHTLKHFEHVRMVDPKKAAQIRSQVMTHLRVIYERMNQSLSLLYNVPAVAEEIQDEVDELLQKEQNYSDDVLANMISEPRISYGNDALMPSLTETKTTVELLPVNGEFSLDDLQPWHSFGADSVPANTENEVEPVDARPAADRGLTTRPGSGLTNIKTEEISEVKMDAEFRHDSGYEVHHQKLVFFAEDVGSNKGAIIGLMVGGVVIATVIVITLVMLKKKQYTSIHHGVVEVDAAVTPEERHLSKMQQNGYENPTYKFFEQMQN

Homo sapiens [16] = organism: Homo sapiens; assay: Cytoprotective activity in BSO-stimulated human Friedreich's ataxia fibroblasts assessed as preservation of mitochondrial membrane potential at 5 uM after 12 hrs by JC-1 dye-based Zeiss fluorescent microscopic analysis
[17] = target: Heat shock protein HSP 90-beta (Homo sapiens) (UniProt P08238); assay: Inhibition of HSP90 in human BT474 cells expressing HER2 assessed as HER2 protein degradation at 0.5 to 25 uM after 24 hrs by chemiluminescence assay; assay type: cell-based; details: BT-474
[18] = Cytotoxicity against DEM-stimulated human Friedreich's ataxia lymphocytes assessed as effect on intracellular glutathione concentration at 1 to 10 uM; assay type: cell-based
[19] = Cytotoxicity against human Friedreich's ataxia lymphocytes at 5 to 20 uM after 48 hrs by WST-1 assay
Homo sapiens [20] = organism: Homo sapiens; assay: Antioxidant activity in human Friedreich's ataxia lymphocytes assessed as suppression of DEM-induced ROS production preincubated for 16 hrs prior to DEM-stimulation measured after 80 mins by flow cytometric analysis; assay type: functional; how it was run: as §3
Homo sapiens [21] = organism: Homo sapiens; assay: Cytoprotective activity in human Friedreich's ataxia lymphocytes assessed as reduction in DEM-induced oxidative stress preincubated for 16 hrs prior to DEM-stimulation measured after 6 hrs by trypan blue exclusion assay; assay type: functional; how it was run: as §1

## COC1=C2C[C@@H](C)C[C@H](OC)[C@H](O)[C@@H](C)/C=C(\C)[C@H](OC(N)=O)[C@@H](OC)/C=C\C=C(/C)C(=O)NC(=CC1=O)C2=O [GELDANAMYCIN]
BT-474 [1]
  Activity: Toxic
[2]
  Activity: Toxic

## CCCCCCCCCCCCCC1=C(O)C(=O)C=C(NCCCCCC)C1=O
[3]
  Activity: 22%
Homo sapiens [4]
  Activity: 2%
[5]
  Activity: 18%
[6]
  Activity: 43%
[7]
  Activity: 65%
Homo sapiens [8]
  Activity: 38%
Homo sapiens [9]
  Activity: 27%
Homo sapiens [10]
  Activity: Active
Homo sapiens [11]
  Activity: 43%

## CCCCCCCCCCCCCC1=C(OC)C(=O)C=C(NCCCCCC)C1=O
[3]
  Activity: 50%
Homo sapiens [12]
  Activity: Dose-dependent effect
Homo sapiens [4]
  Activity: 14%
[5]
  Activity: 20%
[6]
  Activity: 66%
[7]
  Activity: 80%
Homo sapiens [8]
  Activity: 70%
Homo sapiens [9]
  Activity: 61%
Homo sapiens [10]
  Activity: Active
Homo sapiens [11]
  Activity: 56%

## COC1=C2CCCCCCCCCCCCCCCNC(=CC1=O)C2=O
[3]
  Activity: 69%
BT-474 [13]
  Activity: Non-toxic
Homo sapiens [12]
  Activity: Dose-dependent effect
[14]
  inhibition: inactive
[15]
  Activity: Dose-dependent effect
Homo sapiens [4]
  Activity: 29%
[5]
  Activity: 36%
[6]
  Activity: 83%
Homo sapiens [16]
  Activity: Active
[7]
  Activity: 92%
Homo sapiens [8]
  Activity: 83%
[17]
  inhibition: inactive
[18]
  Activity: Non-toxic
Homo sapiens [9]
  Activity: 72%
[19]
  Activity: Non-toxic
Homo sapiens [20]
  Activity: Dose-dependent effect
Homo sapiens [21]
  Activity: Dose-dependent effect
Homo sapiens [11]
  Activity: 80%

Reference: ChEMBL document CHEMBL2440049, “A structurally simplified analogue of geldanamycin exhibits neuroprotective activity” (ACS Med Chem Lett, 2013)
